Measured values from different studies.
Compare with care: the assays were run in different laboratories.
Read-out: cell growth or viability

Compound | cell line | technique | tested at | time | measurement | result
C[C@]12CC[C@@H]3c4ccc(O)cc4CC[C@H]3[C@@H]1CC[C@@H]2O | CAPAN-1 | ATP luminescence |  | 72 h | EC90 | 213000 nM
CN1CCN(C(=O)[C@H](CCCN[C@@H]2C[C@H]2c2ccc(F)cc2)NC(=O)c2ccc(-n3ccnn3)cc2)CC1 | TF-1a | resazurin |  | 96 h | EC50 | 31.1 nM
Nc1ccn([C@@H]2O[C@H](CO)[C@@H](O)[C@@H]2O)c(=O)n1 | FaDu | CCK-8 | 40 nM | 96 h | inhibition | 50%
C[C@H](Nc1ccc2c(c1)OCCn1cc(N3C(=O)OC[C@H]3C(F)F)nc1-2)C(N)=O | HCC1954 |  |  | 5 days | EC50 | 108 nM
CC(=O)Nc1cccc(-n2c(=O)n(C3CC3)c(=O)c3c(Nc4ccc(I)cc4F)n(C)c(=O)c(C)c32)c1 | SW-620 | resazurin | 6.25 nM | 72 h | viability | 38.8%
CC/C(=C(\c1ccccc1)c1ccc(OCCN(C)C)cc1)c1ccccc1 | CAPAN-1 | ATP luminescence |  | 72 h | EC90 | 28400 nM
COc1cc(Nc2nccc(-c3cnn4nc(OC)ccc34)n2)cc(C(F)(F)F)c1 | SAOS-2 | ATP luminescence |  |  | IC50 | 320 nM
COc1cccc2c1C(=O)c1c(O)c3c(c(O)c1C2=O)C[C@@](O)(C(=O)CO)C[C@@H]3O[C@H]1C[C@H](N)[C@H](O)[C@H](C)O1 | SUM159 | MTT |  | 48 h | IC90 | > 20000 nM
COc1ccc(-c2c(-c3ccc(C#N)c(F)c3)nc(N3CCC(N)CC3)n(C)c2=O)cc1F | TF-1a | resazurin |  | 96 h | EC50 | 7.87 nM
Cc1nc(NC(=O)N2CCC[C@H]2C(N)=O)sc1-c1ccnc(C(C)(C)C(F)(F)F)c1 | HCC1954 |  |  | 5 days | EC50 | 1130 nM
CN(C)CC[C@@H](c1ccc(Cl)cc1)c1ccccn1 | FaDu |  |  | 72 h | IC50 | > 20000 nM
CC(C)C[C@H](NC(=O)[C@H](Cc1ccccc1)NC(=O)c1cnccn1)B(O)O | SAOS-2 | ATP luminescence |  |  | IC50 | 25 nM
N[C@H]1CC[C@H](N[C@@H]2C[C@H]2c2ccccc2)CC1 | TF-1a | resazurin |  | 96 h | EC50 | 0.09 nM
CC1(C)C(=O)NC2=C1C(=O)C(=O)c1ccccc12 | FaDu |  |  | 72 h | IC50 | 4200 nM
